For assay [1], the system named is HL-60. Briefly: Growth inhibition of human HL60 cells at 40 uM by MTT assay. Type of assay: functional, cell-based. (In general: Tetrazolium dyes change colour on reduction, which living cells bring about.)
Assay [2] deals with A549. Nature of the assay: Growth inhibition of human A549 cells at 40 uM by MTT assay. Type of assay: functional, cell-based.
Assay [3] deals with SMMC-7721. Nature of the assay: Growth inhibition of human SMMC7721 cells at 40 uM by MTT assay. Type of assay: functional, cell-based.
The test system of assay [4] is SW480. Briefly: Growth inhibition of human SW480 cells at 40 uM by MTT assay. Type of assay: functional, cell-based.
For assay [5], the system named is MCF7. Briefly: Growth inhibition of human MCF7 cells at 40 uM by MTT assay. Type of assay: functional, cell-based.
Assay [6] relates to Fusarium oxysporum. Nature of the assay: Antifungal activity against Fusarium oxysporum at 800 ug/ml incubated for 48 hrs by microdilution method. Type of assay: functional, organism-based. The procedure, abridged: (§1)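 Modified standardized broth microdilution. Phytopathogenic fungi pre-grown on PDA at 22 °C for 7–10 days. Test compounds added at 50–800 μg/mL to wells with fungal suspension, 0.2 mL final volume, DMSO ≤3% final. DMSO served as negative control and fungus without compound as positive control. Incubation 22 °C, 48 h. MIC taken as lowest concentration with no visible growth. Run in triplicate.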

For assay [7], the system named is Pyricularia oryzae. Briefly: Antifungal activity against Pyricularia oryzae at 800 ug/ml incubated for 48 hrs by microdilution method. Type of assay: functional, organism-based. Summed up: (§2)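 Fungus pre-grown on PDA at 22 °C for 7–10 days. Modified standardized broth microdilution with compounds at 50–800 μg/mL (final) in fungal suspension, final DMSO ≤3%. DMSO-only and compound-free fungal wells served as controls. Incubated at 22 °C for 48 h. MIC is the lowest concentration with no visible growth. Run in triplicate.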
In general terms: In broth dilution the organism is exposed to a series of concentrations in liquid medium.

The nature of assay [8]: Antifungal activity against Gaeumannomyces graminis at 800 ug/ml incubated for 48 hrs by microdilution method. Type of assay: functional. Summed up: as §1
Assay [9] deals with Fusarium verticillioides. Nature of the assay: Antifungal activity against Fusarium moniliforme at 800 ug/ml incubated for 48 hrs by microdilution method. Type of assay: functional, organism-based. Summed up:
as §1

Assay [10] can be described thus: Antifungal activity against Verticillium cinnabarinum at 800 ug/ml incubated for 48 hrs by microdilution method. Type of assay: functional. Summed up: as §1
The subject of assay [11] is Fusarium oxysporum. Briefly: Antifungal activity against Fusarium oxysporum incubated for 48 hrs by microdilution method. Type of assay: functional. The procedure, abridged: as §1
Assay [12] can be described thus: Antifungal activity against Gaeumannomyces graminis incubated for 48 hrs by microdilution method. Type of assay: functional. Summed up: as §1
For assay [13], the system named is Pyricularia oryzae. Nature of the assay: Antifungal activity against Pyricularia oryzae incubated for 48 hrs by microdilution method. Type of assay: functional. Summed up:
as §2

Assay [14] has as its system MCF7. Briefly: Growth inhibition of human MCF7 cells by MTT assay. Type of assay: functional, cell-based.
The test system of assay [15] is SW480. Briefly: Growth inhibition of human SW480 cells by MTT assay. Type of assay: functional, cell-based.
For assay [16], the system named is Fusarium verticillioides. Nature of the assay: Antifungal activity against Fusarium moniliforme incubated for 48 hrs by microdilution method. Type of assay: functional. The procedure, abridged: as §1
Assay [17] has as its system SMMC-7721. Nature of the assay: Growth inhibition of human SMMC7721 cells by MTT assay. Type of assay: functional, cell-based.
Assay [18] has as its system HL-60. Nature of the assay: Growth inhibition of human HL60 cells by MTT assay. Type of assay: functional, cell-based.
In assay [19] the test system is A549. Briefly: Growth inhibition of human A549 cells by MTT assay. Type of assay: functional, cell-based.
Assay [20] in a line: Antifungal activity against Verticillium cinnabarinum incubated for 48 hrs by microdilution method. Type of assay: functional. The procedure, abridged: as §1

Molecules are shown by their SMILES. pIC50: −log10 of the molar value. Values after ≈ are worked out from the molar mass of the structure shown. Active and inactive are the calls of the source.

In the case of `C/C1=C/C=C\C=C\[C@H](C)[C@@H](O)CC(=O)/C(C)=C/C[C@H](O)/C=C/[C@H](C)[C@H](O)[C@@H](C)/C=C(\C)C(=O)c2c(O)c(C)cc3c2C(=O)C(O)=C(NC1=O)C3=O`, the “growth inhibition (GI)” value in the assay on HL-60 [1], in the assay on A549 [2], in the assay on SMMC-7721 [3], in the assay on SW480 [4] and in the assay with MCF7 [5] was “inactive” in each case. Moreover, the result (in the assay on Fusarium oxysporum [6]; with Pyricularia oryzae [7]; in assay [8]; in the assay on Fusarium verticillioides [9]; in assay [10]) was inactive.

On to `C/C1=C/C=C\C=C\[C@H](C)[C@@H](O)CC(=O)/C(C)=C/C[C@H](O)/C=C/[C@H](C)[C@H](O)[C@@H](C)/C=C(\C)C(=O)c2c(O)c(C)cc3c2C(=O)C(SCC(=O)O)=C(NC1=O)C3=O`, for which the “growth inhibition (GI)” value in the assay on HL-60 [1], in the assay on A549 [2], in the assay on SMMC-7721 [3], in the assay on SW480 [4] and in the assay with MCF7 [5] was “inactive” in each case. The result (with Fusarium oxysporum [6]; with Pyricularia oryzae [7]; in assay [8]; with Fusarium verticillioides [9]; in assay [10]) was inactive.

Turning to `C/C1=C/C=C\C=C\[C@H](C)[C@@H](O)CC(=O)/C(C)=C/C[C@H](O)/C=C/[C@H](C)[C@H](O)[C@@H](C)/C=C(\C)C(=O)c2c(O)c(C)cc3c2C(=O)C(Cl)=C(NC1=O)C3=O` [NAPHTHOMYCIN A], the MIC against Fusarium oxysporum [11] turned out to be 400 µg/mL (≈ 555 µM); in assay [12], 400 µg/mL (≈ 555 µM); against Pyricularia oryzae [13], 400 µg/mL (≈ 555 µM); against Fusarium verticillioides [16] it was 100 µg/mL (≈ 139 µM); in [20], 400 µg/mL (≈ 555 µM). In addition, the pIC50 in the assay on MCF7 [14] was 4.93; with SW480 [15], 4.93; in the assay on SMMC-7721 [17], 4.78; in the assay on HL-60 [18], 4.59; in the assay with A549 [19], 4.80.

Consider `C/C1=C/C=C\C=C\[C@H](C)[C@@H](O)CC(=O)/C(C)=C/C[C@H](O)/C=C/[C@H](C)[C@H](O)[C@@H](C)/C=C(\C)C(=O)c2c(O)c(C)cc3c2C(=O)C(N)=C(NC1=O)C3=O` [NAPHTHOMYCIN L], for which the MIC in the assay on Fusarium oxysporum [11] stood at 600 µg/mL (≈ 856 µM); in assay [12], 600 µg/mL (≈ 856 µM); against Pyricularia oryzae [13] it was 600 µg/mL (≈ 856 µM); in the assay on Fusarium verticillioides [16] it was 300 µg/mL (≈ 428 µM); in assay [20] it was 600 µg/mL (≈ 856 µM). The “growth inhibition (GI)” value with HL-60 [1], in the assay on A549 [2], in the assay on SMMC-7721 [3], with SW480 [4] and in the assay with MCF7 [5] was “inactive” each time.

On to `C/C1=C/C=C\C=C\[C@H](C)[C@@H](O)CC(=O)/C(C)=C/C[C@H](O)/C=C/[C@H](C)[C@H](O)[C@@H](C)/C=C(\C)C(=O)c2c(O)c(C)cc3c2C(=O)C(NCCSC2=C4NC(=O)\C(C)=C/C=C\C=C\[C@H](C)[C@@H](O)CC(=O)/C(C)=C/C[C@H](O)/C=C/[C@H](C)[C@H](O)[C@@H](C)/C=C(\C)C(=O)c5c(O)c(C)cc(c5C2=O)C4=O)=C(NC1=O)C3=O`, for which the “growth inhibition (GI)” value with HL-60 [1], with A549 [2], with SMMC-7721 [3], with SW480 [4] and in the assay on MCF7 [5] was “inactive” each time. In addition, the outcome (in the assay on Fusarium oxysporum [6]; with Pyricularia oryzae [7]; in assay [8]; with Fusarium verticillioides [9]; in [10]) was inactive.

For `C/C1=C/C=C\C=C\[C@H](C)[C@@H](O)CC(=O)/C(C)=C/C[C@H](O)/C=C/[C@H](C)[C@H](O)[C@@H](C)/C=C(\C)C(=O)c2c(O)c(C)cc3c2C(=O)C=C(NC1=O)C3=O`, the “growth inhibition (GI)” value in the assay on HL-60 [1], in the assay on A549 [2], with SMMC-7721 [3], in the assay on SW480 [4] and in the assay with MCF7 [5] was “inactive” in each case. In addition, the outcome (with Fusarium oxysporum [6]; in the assay on Pyricularia oryzae [7]; in [8]; with Fusarium verticillioides [9]; in [10]) was inactive.

By MIC is commonly meant the smallest concentration in the dilution series that meets the test's criterion for growth inhibition. The low end stands for a more susceptible organism, the high end for a less susceptible organism. In general, pIC50 refers to −log10 of the IC50, conventionally taken in molar units. A low value points to a high IC50.

The values above are taken from ChEMBL document CHEMBL2169852, “Naphthomycins L-N, ansamycin antibiotics from Streptomyces sp. CS” (J Nat Prod, 2012).
